# Laboratory results taken from ChEMBL document CHEMBL1149885, “Active core structure of terfestatin A, a new specific inhibitor of auxin signaling” (Bioorg Med Chem, 2008).
# Calls of active or inactive are those of the source. No cut-off for these calls is given here.
# System: Arabidopsis
# Assay: Inhibition of indole-3-acetic acid-induced GUS reporter gene expression in Arabidopsis BA3 at 50 uM after 5 hrs
# Format: functional, organism-based
# How it was run: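 Arabidopsis BA3::GUS seedlings (GUS under an auxin-responsive promoter) were grown vertically for 5 days under continuous light. They were moved into GM (0.5x MS salts, 1% sucrose, B5 vitamins, 0.2 g/L MES, pH 5.8) holding 50 µM derivative plus 1 µM IAA for 5 h. GUS was then stained histochemically with 1 mM X-Gluc at 37 °C for 3–4 h.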
row,SMILES,Activity
1,Oc1cc(-c2ccccc2)c(OCCCCCl)c(O)c1-c1ccccc1,Active
2,Oc1cc(-c2ccccc2)c(OCC2CCCCC2)c(O)c1-c1ccccc1,inactive
3,CCCOc1c(-c2ccccc2)cc(O)c(-c2ccccc2)c1O,Active
4,CCCCOc1ccc(-c2cc(O)c(-c3ccccc3)c(O)c2O[C@@H]2O[C@H](CO)[C@@H](O)[C@H](O)[C@H]2O)cc1,inactive
5,OC[C@H]1O[C@@H](Oc2ccc(O)c(-c3ccccc3)c2O)[C@H](O)[C@@H](O)[C@@H]1O,inactive
6,OC[C@H]1O[C@@H](Oc2c(O)cc(O)cc2-c2ccccc2)[C@H](O)[C@@H](O)[C@@H]1O,inactive
7,COc1c(O[C@@H]2O[C@H](CO)[C@@H](O)[C@H](O)[C@H]2O)c(-c2ccccc2)cc(O)c1-c1ccccc1,inactive
8,CCOC(=O)CCCCOc1ccc(-c2cc(O)c(-c3ccccc3)c(O)c2O[C@@H]2O[C@H](CO)[C@@H](O)[C@H](O)[C@H]2O)cc1,inactive
9,CCOc1c(-c2ccccc2)cc(O)c(-c2ccccc2)c1O,Active
10,COCOc1c(-c2ccccc2)cc(O)c(-c2ccccc2)c1O,Active
11,Cc1ccc(-c2c(O)cc(-c3ccccc3)c(O[C@@H]3O[C@H](CO)[C@@H](O)[C@H](O)[C@H]3O)c2O)cc1,inactive
12,Oc1cc(-c2ccccc2)c(OCC2CC2)c(O)c1-c1ccccc1,inactive
13,CCCCOc1c(-c2ccccc2)cc(O)c(-c2ccccc2)c1O,Active
14,"OC[C@H]1O[C@@H](Oc2c(-c3ccccc3)cc(O)c(-c3cccc4ccccc34)c2O)[C@H](O)[C@@H](O)[C@@H]1O (single isomer, unassigned)",inactive
15,COC(=O)c1ccc(-c2cc(O)c(-c3ccccc3)c(O)c2O[C@@H]2O[C@H](CO)[C@@H](O)[C@H](O)[C@H]2O)cc1,inactive
16,CC(C)COc1c(-c2ccccc2)cc(O)c(-c2ccccc2)c1O,inactive
17,CCCCOc1ccc(-c2c(O)cc(-c3ccccc3)c(O[C@@H]3O[C@H](CO)[C@@H](O)[C@H](O)[C@H]3O)c2O)cc1,inactive
18,CC(=O)OC[C@H]1O[C@@H](Oc2c(-c3ccccc3)cc(O)c(-c3ccccc3)c2O)[C@H](OC(C)=O)[C@@H](OC(C)=O)[C@@H]1OC(C)=O,inactive
19,OC[C@H]1O[C@@H](Oc2cc(-c3ccccc3)c(O)cc2-c2ccccc2)[C@H](O)[C@@H](O)[C@@H]1O,Active
20,CCCCCOc1c(-c2ccccc2)cc(O)c(-c2ccccc2)c1O,Active
21,CCCCCCOc1c(-c2ccccc2)cc(O)c(-c2ccccc2)c1O,inactive
22,COc1cc(-c2ccccc2)c(O[C@H]2O[C@@H](CO)[C@H](O)[C@@H](O)[C@@H]2O)c(O)c1-c1ccccc1,inactive
